Among the data in article PMC7302971 (Bioorganic chemistry, 2020) are CC50 values, retold here.

A short description of the data set: MTT cell viability assay, normal WBCs. Format: cell-based. To be noted: human. In outline: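 Human WBCs were isolated from diluted blood on HiSep density medium (400 × g, 30 min, room temperature). Mononuclear cells were PBS-washed, RBC-lysed for 5 min, washed again and kept in RPMI 1640 at 37 °C in 5% CO2. Cells were seeded at about 5×10³ per well and exposed to test compound at 2.5–100 μM for 48 h.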
Background: Formazan colour is commonly taken as a measure of viable cells.

Compound `O=C(CN1C(=O)SC(=Cc2ccccn2)C1=O)Nc1nc2ccccc2s1` [Compound P19, N-(benzo[d]thiazol-2-yl)-2-(2,4-dioxo-5-(pyridin-2-ylmethylene)thiazolidin-3-yl)acetamide] showed a cytotoxic concentration (CC50) at 48 h of 104 µM.

The term CC50 denotes the concentration at which the toxic effect on the cells reaches its halfway point. Lower therefore signals harm at low concentration.
